Experiments:
[1] = tested on: MCF7; experiment: Tested for in vitro concentration required to inhibit growth by 50% against MCF-7 human breast cancer cell line cell line; format: functional
[2] = tested on: Nucleic Acid; experiment: Concentration required to displace 50% of the ethidium from a preformed, intercalated complex; format: nucleic-acid assay
Method in brief: (§1)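 Ethidium displacement (Cain et al. method), pH 7.0. A preformed DNA–ethidium intercalated complex in HEPES buffer with NaCl and EDTA is titrated with ligand while intercalated-ethidium fluorescence is monitored. C50 is the ligand concentration that displaces 50% of the ethidium. K_app = (1.26 × K_e)/C50, using the known ethidium binding constant under these conditions. Means of three experiments.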

[3] = tested on: NCI/ADR-RES; experiment: Tested for in vitro concentration required to inhibit growth by 50% against MCF-7/ADR human breast cancer cell line cell line; format: functional
[4] = tested on: HT-29; experiment: Tested for in vitro concentration required to inhibit growth by 50% against HT-29 human colon cancer cell line; format: functional
[5] = tested on: HCT-116; experiment: Tested for in vitro concentration required to inhibit growth by 50% against HCT116 human colon cancer cell line; format: functional
[6] = tested on: Nucleic Acid; experiment: Apparent binding constant was calculated; format: nucleic-acid assay; method in brief: as §1

Row | Compound | GI50 [1] [µM] | C50 [2] [µM] | GI50 [3] [µM] | GI50 [4] [µM] | GI50 [5] [µM] | K app [6] [M⁻¹]
1 | CC1(C)O[C@H]2[C@H](O1)[C@H](O)CN(c1ccc(OCCCOc3ccc(N4C[C@@H](O)[C@H]5OC(C)(C)O[C@@H]5[C@H](O)C4)cc3)cc1)C[C@H]2O | 33 | 703 | > 50 | 40 | 32 | 17000
2 | Cn1cc(NC(=O)c2cc(NC(=O)c3cc(NC=O)cn3C)cn2C)cc1C(=O)NCCC(=N)N |  | 1.8 |  |  |  | 6.7e+06
3 | OC1CN(Cc2ccc(OCCCOc3ccc(CN4C[C@@H](O)[C@@H](O)[C@H](O)[C@H](O)C4)cc3)cc2)C[C@@H](O)[C@@H](O)C1O (single isomer, unassigned) | > 50 | 61.6 | > 50 | 24 | > 50 | 190000
4 | CC1(C)O[C@H]2[C@H](O1)[C@H](O)CN(Cc1ccc(OCCCOc3ccc(CN4CC(O)[C@H]5OC(C)(C)O[C@@H]5[C@H](O)C4)cc3)cc1)C[C@H]2O (single isomer, unassigned) | 24 |  | 10 | 23 | 6 | 
5 | OC1CN(Cc2ccc(OCCCOc3ccc(CN4C[C@H](O)[C@@H](O)[C@H](O)[C@@H](O)C4)cc3)cc2)C[C@H](O)[C@@H](O)C1O (single isomer, unassigned) |  | 97 |  |  |  | 120000
6 | O=C(O)CCCc1ccc(N(CCCl)CCCl)cc1 [CHLORAMBUCIL] | 30 |  | 56 | 129 | 105 | 
7 | COc1cccc2c1C(=O)c1c(O)c3c(c(O)c1C2=O)C[C@@](O)(C(=O)CO)C[C@@H]3O[C@H]1C[C@H](N)[C@H](O)[C@H](C)O1 [DOXORUBICIN] | 0.013 |  | 16.7 | 0.056 | 0.023 | 
8 | N=C(N)c1ccc(OCCCOc2ccc(C(=N)N)cc2)cc1 [PROPAMIDINE] | 9 | 25.6 |  | > 50 | 11 | 470000
